This is an account of results in ChEMBL document CHEMBL4368909, “Identification of Dihydrofuro[3,4- d]pyrimidine Derivatives as Novel HIV-1 Non-Nucleoside Reverse Transcriptase Inhibitors with Promising Antiviral Activities and Desirable Physicochemical Properties” (J Med Chem, 2019).

The structures appear in SMILES notation. Converted amounts (≈) assume the structure as drawn.

Data set [1] in a line: Tmax in Wistar rat at 2 mg/kg, iv by LC-MS/MS analysis. It is filed as ADME, organism-based. As to conditions: in vivo. Summed up: (§1)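 Male/unspecified Wistar rats given one dose, 2 mg/kg intravenously or 20 mg/kg orally; plasma concentration–time profiles followed; PK parameters reported as mean ± SD, n = 5.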
In data set [2] the test system is Human immunodeficiency virus 1. Nature of the data set: Antiviral activity against HIV1 harboring reverse transcriptase F227L/V106A double mutant infected in human MT4 cells assessed as reduction in virus-induced cytopathic effect after 5 days by MTT assay. It is filed as functional, organism-based. As to conditions: Human immunodeficiency virus 1, MT4, 120 h. (Protection from cytopathic effect is a common read-out in antiviral testing.)

Data set [3] has as its system Human immunodeficiency virus 1. Nature of the data set: Resistance factor, ratio of EC50 for HIV1 harboring reverse transcriptase Y188L mutant to EC50 for wild type HIV1. It is filed as functional. Summed up: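 The resistance factor is the EC50 against the mutant strain divided by the EC50 against wild-type HIV-1. Both were measured in MT-4 cells by MTT read-out of protection from virus-induced cytopathicity.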

In data set [4] the target is Voltage-gated inwardly rectifying potassium channel KCNH2 (Homo sapiens, UniProt Q12809). The experiment in a line: Inhibition of human ERG expressed in HEK293 cells at -80 mV holding potential by manual patch clamp assay. (In general: In patch-clamp work, channel activity is measured electrically.)
A short description of data set [5]: Sub-acute toxicity in Kunming mouse assessed as effect on heart at 50 mg/kg/day, po administered for 2 weeks by hematoxylin and eosin staining-based assay. As to conditions: in vivo, 336 h. It is filed as organism-based. Put shortly:
(§2)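 Mice were dosed orally at 50 mg/kg/day for 2 weeks and observed for behavioural abnormalities during treatment. Organs were then examined by hematoxylin–eosin staining.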

The subject of data set [6] is Human immunodeficiency virus 1. Nature of the data set: Antiviral activity against wild type HIV1 3B infected in human MT4 cells assessed as reduction in virus-induced cytopathic effect after 5 days by MTT assay. It is filed as functional, organism-based. Particulars: Human immunodeficiency virus 1, 3B, MT4, 120 h.
Data set [7] in a line: Protein binding in rat plasma at 2 uM after 5 hrs by LC/MS analysis. It is filed as ADME, cell-free. Particulars: read-out: PPB (converted).
The nature of data set [8]: Cmax in Wistar rat at 20 mg/kg, po by LC-MS/MS analysis. Particulars: in vivo. It is filed as ADME, organism-based. Details: dose 20 mg/kg, route oral. Summed up:
as §1

Data set [9] relates to Human immunodeficiency virus 1. The experiment in a line: Antiviral activity against HIV1 harboring reverse transcriptase K103N mutant infected in human MT4 cells assessed as reduction in virus-induced cytopathic effect after 5 days by MTT assay. It is filed as functional, organism-based. Particulars: Human immunodeficiency virus 1, MT4, 120 h.
Data set [10] relates to Human immunodeficiency virus 1. The experiment in a line: Antiviral activity against HIV1 RES056 infected in human MT4 cells assessed as reduction in virus-induced cytopathic effect after 5 days by MTT assay. It is filed as functional, organism-based. Particulars: Human immunodeficiency virus 1, RES056, MT4, 120 h.
For the next data set, the system named is MT4. The experiment in a line: Cytotoxicity against human MT4 cells after 5 days by MTT assay. It is filed as cell-based. Particulars: mt4, 120 h. Background: Formazan colour is commonly taken as a measure of viable cells.
Data set [11] is described as follows: Clearance in Wistar rat at 2 mg/kg, iv by LC-MS/MS analysis. Particulars: in vivo. It is filed as ADME, organism-based. Put shortly: as §1
Data set [12] is described as follows: Aqueous solubility of the compound in FASSIF by HPLC analysis. It is filed as physicochemical. As to conditions: simulated gi fluid. Summed up:
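Solubility read by HPLC in fasted state simulated intestinal fluid (FaSSIF).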

Data set [13] in a line: Aqueous solubility of the compound at pH at 7.4 by HPLC analysis. As to conditions: buffer, pH 7.4. It is filed as physicochemical. Put shortly:
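Aqueous solubility read by HPLC in buffer at pH 2.0, 7.0 or 7.4.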

Data set [14] is described as follows: Sub-acute toxicity in Kunming mouse assessed as effect on lungs at 50 mg/kg/day, po administered for 2 weeks by hematoxylin and eosin staining-based assay. Particulars: in vivo, 336 h. It is filed as organism-based. Put shortly:
as §2

Data set [15] concerns Human immunodeficiency virus 1. The experiment in a line: Antiviral activity against HIV1 harboring reverse transcriptase E138K mutant infected in human MT4 cells assessed as reduction in virus-induced cytopathic effect after 5 days by MTT assay. It is filed as functional, organism-based. Particulars: Human immunodeficiency virus 1, MT4, 120 h.
Data set [16] in a line: Acute toxicity in Kunming mouse assessed as behavior abnormalities at 800 mg/kg, po measured after 2 weeks. It is filed as organism-based. As to conditions: in vivo, 336 h. Put shortly:
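Kunming mice received a single intragastric dose of 800 mg/kg. Deaths and behaviour were observed over 2 weeks and compared with a control group.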

Data set [17] can be described thus: Cmax in Wistar rat at 2 mg/kg, iv by LC-MS/MS analysis. It is filed as ADME, organism-based. Set-up: dose 2 mg/kg, route intravenous. Particulars: in vivo. Put shortly:
as §1

Data set [18] in a line: Protein binding in rat plasma assessed as recovery rate at 2 uM after 5 hrs by LC/MS analysis. It is filed as ADME, cell-free.

Chain of Voltage-gated inwardly rectifying potassium channel KCNH2 (Q12809 whole entry): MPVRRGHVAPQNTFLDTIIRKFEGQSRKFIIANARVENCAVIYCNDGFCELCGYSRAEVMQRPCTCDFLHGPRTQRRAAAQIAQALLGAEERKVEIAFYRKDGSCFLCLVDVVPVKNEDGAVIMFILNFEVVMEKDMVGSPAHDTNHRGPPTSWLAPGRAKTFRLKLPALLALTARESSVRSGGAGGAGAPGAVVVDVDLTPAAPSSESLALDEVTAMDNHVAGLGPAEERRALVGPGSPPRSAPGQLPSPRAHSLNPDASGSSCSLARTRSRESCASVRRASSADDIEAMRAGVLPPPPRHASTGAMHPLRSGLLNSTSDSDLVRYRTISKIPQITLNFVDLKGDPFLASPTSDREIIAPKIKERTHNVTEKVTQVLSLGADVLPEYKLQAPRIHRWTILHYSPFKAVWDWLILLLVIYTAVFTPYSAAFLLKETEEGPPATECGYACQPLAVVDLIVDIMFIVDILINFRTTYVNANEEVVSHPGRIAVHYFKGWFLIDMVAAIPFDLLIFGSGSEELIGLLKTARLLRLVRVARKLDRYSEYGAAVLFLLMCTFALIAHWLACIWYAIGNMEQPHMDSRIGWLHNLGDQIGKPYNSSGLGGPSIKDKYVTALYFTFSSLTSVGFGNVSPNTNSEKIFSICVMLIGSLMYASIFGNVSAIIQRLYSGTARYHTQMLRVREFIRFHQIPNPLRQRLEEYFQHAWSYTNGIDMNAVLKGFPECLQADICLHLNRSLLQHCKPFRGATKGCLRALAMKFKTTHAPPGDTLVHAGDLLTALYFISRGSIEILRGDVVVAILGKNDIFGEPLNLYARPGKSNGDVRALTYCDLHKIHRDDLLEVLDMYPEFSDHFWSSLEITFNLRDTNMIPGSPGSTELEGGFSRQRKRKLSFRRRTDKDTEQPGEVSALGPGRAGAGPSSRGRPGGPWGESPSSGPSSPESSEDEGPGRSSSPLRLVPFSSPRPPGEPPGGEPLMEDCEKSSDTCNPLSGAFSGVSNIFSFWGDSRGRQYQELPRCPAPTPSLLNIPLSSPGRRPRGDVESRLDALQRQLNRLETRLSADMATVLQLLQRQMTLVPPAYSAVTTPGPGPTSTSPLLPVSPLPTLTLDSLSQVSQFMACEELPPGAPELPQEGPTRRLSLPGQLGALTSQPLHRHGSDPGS

A word on the Tmax: it is the time at which the peak concentration occurs. One may read the EC50 as the concentration giving half of the maximal effect. For orientation: IC50 means the concentration that gives 50% inhibition. What is called Cmax is the maximum level reached in the sampled fluid or tissue. In general, CC50 refers to the concentration giving 50% cytotoxicity. A low value points to harm at low concentration. The clearance is a measure of how efficiently the substance is removed, as volume per time. High values mean efficient removal, low ones inefficient removal. As usually defined, the solubility is the concentration that dissolves in the medium under given conditions. A high value points to much dissolved substance. For `Cc1cc(C#N)cc(C)c1Oc1nc(NC2CCN(Cc3ccc(C(N)=O)cc3)CC2)nc2c1COC2`, in data set [1], the Tmax was 1.98 min. Further, the 50% effective concentration (EC50) in [2] stood at 19 nM; in data set [6], 1.6 nM; in data set [9] it was 0.9 nM; in data set [10], 41.5 nM; in [15], 7 nM. For the same molecule, the “Ratio EC50” value in data set [3] is 5.3. This molecule also displayed an IC50 in data set [4] of 830 nM. Further, the Activity entry in data set [5], in [14] and in data set [16] was “Non-Toxic” each time. In data set [7], the fraction unbound at 5 h, 2 µM is 0.082. The Cmax in data set [8] came out at 400 ng/mL; in [17] it was 460 ng/mL. Further, in the data set with MT4, the CC50 was more than 250000 nM. The same molecule gave a clearance in data set [11] of 61.5 mL/min/kg. The results for the solubility in data set [12] and in data set [13] were 32.5 µg/mL (≈ 65.2 µM) and 6.59 µg/mL (≈ 13.2 µM), respectively. In addition, in [18], the Drug recovery came out at 77.9%.
